Results taken from publication PMC11892073 (Journal of Enzyme Inhibition and Medicinal Chemistry, 2025).

Tested on: DU-145 prostate cancer cells
Assay: In vitro antiproliferation assay
Assay type: cell-based
Settings: Homo sapiens, DU-145, 72 h, read-out: DU-145 (IC50, nM)
How it was run: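 DU-145 cells (ATCC) grown in medium with 10% (v/v) FBS, 50 units/ml penicillin and 50 µg/ml streptomycin at 37 °C, 5% CO2. Seeded at 5 × 10^4 cells/well, left overnight, then exposed to varying test compound concentrations for 72 h at 37 °C. A 5 mg/mL MTT solution was added for 4 h. Supernatant was removed by centrifugation and crystals dissolved in DMSO. A570 was read. IC50 came from nonlinear regression; mean ± SD, n = 3.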

- IC50: 4.03 ± 0.15 nM
SMILES: CC[C@@H]1C(=O)N(C)c2cnc(Nc3ccc(C(=O)N[C@H]4CC[C@H](N5CCN(CC6CC6)CC5)CC4)cc3OC)nc2N1C(C)C [BI-6727, volasertib]
